Consider 5 molecules from ChEMBL document CHEMBL1129642, “Design, synthesis, and evaluation of 2 beta-alkenyl penam sulfone acids as inhibitors of beta-lactamases” (J Med Chem, 1996).

For data set [1], the system named is Citrobacter freundii. As to the kind of experiment: (§1) Compound was tested for the half saturation constant derived from concentration dependence studies in Citrobacter freundii. The format is organism-based. A digest of the protocol: (§2)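 Purified β-lactamases (C. freundii 1928, E. coli SNO3, TEM-3, SHV-2) reacted with inhibitor. K_S is the half-saturation constant for forming the acyl-enzyme complex, taken from the concentration dependence of that reaction. It was obtained together with the acylation rate k_on and the acyl-enzyme breakdown rate k_off, using previously published kinetic methods.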

In data set [2] the test system is Escherichia coli. As to the kind of experiment: (§3) Compound was tested for the half saturation constant derived from concentration dependence studies in Escherichia coli SHV-2. The format is organism-based. A digest of the protocol:
as §2

Data set [3] has as its system Escherichia coli. As to the kind of experiment: (§4) Compound was tested for the half saturation constant derived from concentration dependence studies in Escherichia coli SNO3. Format: organism-based. The gist of the method:
as §2

Data set [4] concerns Escherichia coli. As to the kind of experiment: (§5) Compound was tested for the half saturation constant derived from concentration dependence studies in Escherichia coli TEM-3. The format is organism-based. The gist of the method: as §2
Another data set deals with Beta-lactamase L1 (Stenotrophomonas maltophilia, UniProt P52700). As to the kind of experiment: Compound was tested for inhibition of Beta-lactamase from Xanthomonas maltophila 328.
Another data set has as its system Bacillus licheniformis. As to the kind of experiment: Compound was tested for inhibition of Bacillus licheniformis 749/C, class A of beta-Lactamases. Format: functional, organism-based.
In the next data set the target is Beta-lactamase OXA-1 (Escherichia coli, UniProt P13661). As to the kind of experiment: Compound was tested for inhibition of Beta-lactamase from OXA-1.
A further data set addresses Beta-lactamase pse-1 (Escherichia coli, UniProt Q2V0Y6). As to the kind of experiment: Compound was tested for inhibition of Beta-lactamase from PSE-1.
Data set [5] addresses T1, Beta-lactamase TEM (Escherichia coli, UniProt P62593). As to the kind of experiment: Compound was tested for inhibition of Beta-lactamase from RTEM-1.
Data set [6] addresses T1, Beta-lactamase TEM. As to the kind of experiment: Compound was tested for inhibition of Beta-lactamase from RTEM-2.
In the next data set the target is Beta-lactamase SHV-1 (Escherichia coli, UniProt P0AD63). As to the kind of experiment: Compound was tested for inhibition of Beta-lactamase from SHV-2.
Data set [7] deals with T2, Beta-lactamase (Bacillus licheniformis, UniProt P00808). As to the kind of experiment: Compound was tested for inhibition of Beta-lactamase from Bacillus licheniformis 749/C.
For data set [8], the target named is Metallo-beta-lactamase type 2 (Bacteroides fragilis, UniProt P25910). As to the kind of experiment: Compound was tested for inhibition of Beta-lactamase from Bacteroides fragilis BF 101.
The target of data set [9] is T3, Beta-lactamase (Pseudomonas aeruginosa (strain ATCC 15692 / PAO1 / 1C / PRS 101 / LMG12228), UniProt P24735). As to the kind of experiment: Compound was tested for inhibition of Beta-lactamase from Pseudomonas aeruginosa GN10362.
Data set [10] concerns the target T3, Beta-lactamase. As to the kind of experiment: Compound was tested for inhibition of Beta-lactamase from Pseudomonas aeruginosa MK-1184.
The subject of data set [11] is Citrobacter freundii. As to the kind of experiment: Compound was tested for inhibition of Citrobacter freundii 1928 in combination with Ceftriaxone (expressed in MIC). Format: functional, organism-based.
Data set [12] deals with Citrobacter freundii. The data set is described as §1. Format: functional. The gist of the method: as §2
The test system of data set [13] is Escherichia coli. The data set is described as §3. Format: functional. A digest of the protocol: as §2
For data set [14], the system named is Enterobacter cloacae. As to the kind of experiment: Compound was tested for inhibition of Ent. cloacae 908R in combination with Ceftriaxone (expressed in MIC). The format is functional, organism-based. The gist of the method: (§6)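 MICs determined by serial 2-fold dilution in Mueller-Hinton broth with an inoculum of approximately 10⁵ cfu/mL. The test compound was combined with ceftriaxone.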

For data set [15], the system named is Escherichia coli. The data set is described as §4. Format: functional. A digest of the protocol:
as §2

Data set [16] concerns Escherichia coli. The data set is described as §5. Format: functional. The gist of the method:
as §2

The target in data set [17] is Penicillin-binding protein 2b (Staphylococcus aureus, UniProt Q9XDB3). As to the kind of experiment: Compound was tested for inhibition of Penicillin-binding protein 3 from Staphylococcus aureus (Schoch). The gist of the method: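 Competition for penicillin binding measured on S. aureus Schoch membrane fragments with 14C-labelled benzylpenicillin as the probe. The value is the IC50 (µM) for the PBP 3 band.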

Data set [18] addresses PBP3 from Escherichia coli (K-12) (Escherichia coli, UniProt P0AD68). As to the kind of experiment: Compound was tested for inhibition of Penicillin-binding protein 3 from Escherichia coli.
Data set [19] has as its system Pseudomonas aeruginosa. As to the kind of experiment: Compound was tested for inhibition of Pseudomonas aeruginosa 18SH in combination with Ceftriaxone (expressed in MIC). Format: functional, organism-based. The gist of the method:
as §6

For data set [20], the target named is Beta-lactamase (Staphylococcus aureus, UniProt P00807). As to the kind of experiment: Compound was tested for inhibition of Beta-lactamase from Staphylococcus aureus PCI.
Data set [21] has as its target Beta-lactamase (Escherichia coli K-12, UniProt P00811). As to the kind of experiment: Compound was tested for inhibition of Escherichia coli AmpC, class C of Beta-lactamase.
The target in data set [22] is T2, Beta-lactamase. As to the kind of experiment: Compound was tested for inhibition of Bacillus licheniformis 749/C, class A of Beta-lactamase.
Data set [23] addresses T3, Beta-lactamase. As to the kind of experiment: Compound was tested for inhibition of Pseudomonas aeruginosa 18SH, class C of Beta-lactamase.
Data set [24] has as its target Beta-lactamase (Citrobacter freundii, UniProt P05193). As to the kind of experiment: Compound was tested for inhibition of Citrobacter freundii 1928, class C of Beta-lactamase.
Data set [25] has as its target Penicillin-binding protein 4 (Staphylococcus aureus, UniProt P72355). As to the kind of experiment: Compound was tested for inhibition of Penicillin-binding protein 4 from Staphylococcus aureus (Schoch).
For data set [26], the target named is T4, Penicillin-binding protein 1B (Escherichia coli K-12, UniProt P02919).
T4 sequence (P02919 whole entry): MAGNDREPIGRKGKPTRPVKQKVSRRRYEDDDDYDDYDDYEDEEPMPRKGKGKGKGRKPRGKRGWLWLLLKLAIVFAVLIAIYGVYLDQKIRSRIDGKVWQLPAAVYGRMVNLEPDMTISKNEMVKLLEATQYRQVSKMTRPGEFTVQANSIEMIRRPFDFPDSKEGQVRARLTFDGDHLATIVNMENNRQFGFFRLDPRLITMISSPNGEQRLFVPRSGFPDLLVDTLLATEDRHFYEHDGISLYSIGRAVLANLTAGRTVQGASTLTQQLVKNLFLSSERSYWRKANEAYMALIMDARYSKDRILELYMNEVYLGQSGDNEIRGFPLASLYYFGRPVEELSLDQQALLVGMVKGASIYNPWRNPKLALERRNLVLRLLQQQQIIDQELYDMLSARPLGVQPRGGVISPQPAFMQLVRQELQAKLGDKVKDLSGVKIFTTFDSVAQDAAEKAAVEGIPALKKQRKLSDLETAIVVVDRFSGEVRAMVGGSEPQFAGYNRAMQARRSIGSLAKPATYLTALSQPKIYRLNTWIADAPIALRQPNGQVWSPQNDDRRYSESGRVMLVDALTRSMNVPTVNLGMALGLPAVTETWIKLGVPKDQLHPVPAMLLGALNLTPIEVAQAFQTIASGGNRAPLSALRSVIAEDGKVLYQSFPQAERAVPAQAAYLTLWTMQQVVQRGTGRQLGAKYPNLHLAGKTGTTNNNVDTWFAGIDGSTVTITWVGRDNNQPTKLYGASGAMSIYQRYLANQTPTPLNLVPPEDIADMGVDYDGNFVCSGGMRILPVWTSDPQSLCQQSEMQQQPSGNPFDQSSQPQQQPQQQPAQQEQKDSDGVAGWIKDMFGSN
As to the kind of experiment: Compound was tested for inhibition of Penicillin-binding protein 1b from Escherichia coli. A digest of the protocol:
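Penicillin binding was assayed on membrane fragments from E. coli W3110 or S. aureus Schoch, using ¹⁴C-labeled benzylpenicillin as the probe. IC₅₀ values are reported in µM.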

Data set [27] concerns the target Peptidoglycan D,D-transpeptidase MrdA (Escherichia coli K-12, UniProt P0AD65). As to the kind of experiment: Compound was tested for inhibition of Penicillin-binding protein 2 from Escherichia coli.
Data set [28] in a line: Compound was tested for inhibition of Penicillin-binding protein 1 from Staphylococcus aureus (Schoch).
Data set [29] can be described thus: (§7) Compound was tested for inhibition of TEM-1, class A of beta-lactamases. Also noted: species or system Escherichia coli.
The nature of data set [30]: (§8) Compound was tested for inhibition of TEM-3, class A of beta-lactamases. Also noted: species or system Escherichia coli.
The nature of data set [31]: (§9) Compound was tested for inhibition of pTEM-3 from Escherichia coli in combination with Ceftriaxone (expressed in MIC). The gist of the method: as §6
Data set [32] is described as follows: (§10) Compound was tested for inhibition of pTEM-4 from Escherichia coli in combination with Ceftriaxone (not active). The gist of the method:
as §6

Data set [33] is described as follows: as §8. The format is functional, Escherichia coli.
Data set [34] can be described thus: as §9. Format: functional.
Data set [35] can be described thus: as §10. The format is functional.
A short description of data set [36]: as §7. The format is functional, Escherichia coli.
In data set [37] the test system is Citrobacter freundii. As to the kind of experiment: Compound was tested for inhibition of Citrobacter freundii 1928 in combination with Ceftriaxone. The format is functional. The gist of the method: as §6
Data set [38] deals with Enterobacter cloacae. As to the kind of experiment: Compound was tested for inhibition of Ent. cloacae 908R in combination with Ceftriaxone. The format is functional, organism-based. The gist of the method: as §6
Data set [39] concerns Pseudomonas aeruginosa. As to the kind of experiment: Compound was tested for inhibition of Pseudomonas aeruginosa 18SH in combination with Ceftriaxone. The format is functional. A digest of the protocol: as §6
A short description of data set [40]: Compound was tested for inhibition of pTEM-3 from Escherichia coli in combination with Ceftriaxone. Format: functional. A digest of the protocol:
as §6

The nature of data set [41]: Compound was tested for inhibition of pTEM-4 from Escherichia coli in combination with Ceftriaxone. The format is functional. A digest of the protocol: as §6

T3 sequence (P24735 whole entry): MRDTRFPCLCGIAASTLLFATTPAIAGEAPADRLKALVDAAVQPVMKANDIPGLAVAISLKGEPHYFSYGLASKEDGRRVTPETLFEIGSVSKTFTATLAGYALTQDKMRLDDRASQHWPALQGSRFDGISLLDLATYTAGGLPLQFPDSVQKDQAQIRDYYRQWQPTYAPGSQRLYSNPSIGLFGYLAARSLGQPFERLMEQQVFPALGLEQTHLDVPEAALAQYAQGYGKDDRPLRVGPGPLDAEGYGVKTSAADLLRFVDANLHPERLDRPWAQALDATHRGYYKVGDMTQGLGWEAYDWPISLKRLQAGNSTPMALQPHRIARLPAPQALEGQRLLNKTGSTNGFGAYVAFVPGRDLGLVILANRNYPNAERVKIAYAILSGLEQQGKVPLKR
T2 sequence (P00808 whole entry): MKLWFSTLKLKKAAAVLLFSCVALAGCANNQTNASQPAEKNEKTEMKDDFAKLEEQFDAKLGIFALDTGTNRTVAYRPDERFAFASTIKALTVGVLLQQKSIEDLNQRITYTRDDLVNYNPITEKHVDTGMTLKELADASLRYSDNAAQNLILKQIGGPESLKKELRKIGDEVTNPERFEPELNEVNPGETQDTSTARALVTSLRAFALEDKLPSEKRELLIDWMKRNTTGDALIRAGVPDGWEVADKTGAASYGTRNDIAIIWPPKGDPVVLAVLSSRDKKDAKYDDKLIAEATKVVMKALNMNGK
Sequence of Beta-lactamase L1 (P52700 whole entry): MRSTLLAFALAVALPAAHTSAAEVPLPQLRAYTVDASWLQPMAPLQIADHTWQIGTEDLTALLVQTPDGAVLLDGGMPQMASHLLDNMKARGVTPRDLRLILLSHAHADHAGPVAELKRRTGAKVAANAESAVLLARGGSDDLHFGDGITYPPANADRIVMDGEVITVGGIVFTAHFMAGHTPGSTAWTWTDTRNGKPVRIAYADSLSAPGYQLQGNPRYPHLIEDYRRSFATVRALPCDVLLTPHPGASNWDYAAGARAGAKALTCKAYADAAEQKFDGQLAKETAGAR
T1 sequence (P62593 whole entry): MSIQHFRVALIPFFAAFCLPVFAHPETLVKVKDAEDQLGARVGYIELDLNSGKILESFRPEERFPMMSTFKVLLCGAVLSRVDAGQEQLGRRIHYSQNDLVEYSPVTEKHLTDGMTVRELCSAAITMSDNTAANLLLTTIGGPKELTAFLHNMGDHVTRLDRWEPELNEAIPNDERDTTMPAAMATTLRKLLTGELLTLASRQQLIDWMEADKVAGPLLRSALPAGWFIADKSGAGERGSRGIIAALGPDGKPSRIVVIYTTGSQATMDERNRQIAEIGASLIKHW
Sequence of Penicillin-binding protein 4 (P72355 whole entry): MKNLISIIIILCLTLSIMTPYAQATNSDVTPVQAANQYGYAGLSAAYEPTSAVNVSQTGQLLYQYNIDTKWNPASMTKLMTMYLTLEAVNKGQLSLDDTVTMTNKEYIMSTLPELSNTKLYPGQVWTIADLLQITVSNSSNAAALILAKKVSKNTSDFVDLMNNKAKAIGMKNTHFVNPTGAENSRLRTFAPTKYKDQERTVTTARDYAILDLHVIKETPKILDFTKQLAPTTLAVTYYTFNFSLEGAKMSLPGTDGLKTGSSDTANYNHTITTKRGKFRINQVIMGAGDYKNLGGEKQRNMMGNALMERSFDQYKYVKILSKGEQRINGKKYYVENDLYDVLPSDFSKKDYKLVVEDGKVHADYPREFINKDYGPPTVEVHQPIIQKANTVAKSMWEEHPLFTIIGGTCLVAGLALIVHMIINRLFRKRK
Sequence of Metallo-beta-lactamase type 2 (P25910 whole entry): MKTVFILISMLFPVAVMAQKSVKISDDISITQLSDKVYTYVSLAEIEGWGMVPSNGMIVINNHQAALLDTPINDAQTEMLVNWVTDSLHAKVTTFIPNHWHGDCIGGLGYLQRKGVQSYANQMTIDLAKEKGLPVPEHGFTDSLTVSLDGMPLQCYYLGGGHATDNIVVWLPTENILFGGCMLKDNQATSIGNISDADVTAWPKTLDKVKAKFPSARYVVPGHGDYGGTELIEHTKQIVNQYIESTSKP
Sequence of Beta-lactamase SHV-1 (P0AD63 22-286 limits assumed): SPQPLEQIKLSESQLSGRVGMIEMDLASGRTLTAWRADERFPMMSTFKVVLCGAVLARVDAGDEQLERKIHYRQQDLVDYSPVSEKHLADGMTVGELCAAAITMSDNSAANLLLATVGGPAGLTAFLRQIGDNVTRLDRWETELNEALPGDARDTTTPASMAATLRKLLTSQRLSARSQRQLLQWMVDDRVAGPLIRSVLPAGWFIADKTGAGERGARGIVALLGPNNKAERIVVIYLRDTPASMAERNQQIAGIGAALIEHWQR
Sequence of Peptidoglycan D,D-transpeptidase MrdA (P0AD65 whole entry): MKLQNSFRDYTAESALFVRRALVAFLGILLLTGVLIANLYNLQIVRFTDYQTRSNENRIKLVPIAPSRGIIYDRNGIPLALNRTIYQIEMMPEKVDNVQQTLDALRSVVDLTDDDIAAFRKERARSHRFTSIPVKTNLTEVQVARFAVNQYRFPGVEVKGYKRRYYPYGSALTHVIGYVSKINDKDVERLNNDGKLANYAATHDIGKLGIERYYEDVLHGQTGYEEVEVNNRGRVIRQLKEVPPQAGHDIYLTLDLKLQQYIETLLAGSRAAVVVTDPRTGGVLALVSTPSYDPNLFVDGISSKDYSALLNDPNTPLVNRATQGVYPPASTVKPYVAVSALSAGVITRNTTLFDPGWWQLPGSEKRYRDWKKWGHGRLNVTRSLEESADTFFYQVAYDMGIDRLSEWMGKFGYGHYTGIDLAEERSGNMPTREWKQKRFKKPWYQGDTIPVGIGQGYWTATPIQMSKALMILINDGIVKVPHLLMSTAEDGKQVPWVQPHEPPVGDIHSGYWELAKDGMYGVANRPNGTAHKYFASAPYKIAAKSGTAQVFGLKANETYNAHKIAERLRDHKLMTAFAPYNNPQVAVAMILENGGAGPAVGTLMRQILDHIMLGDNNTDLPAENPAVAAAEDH
Sequence of Beta-lactamase (Staphylococcus aureus, UniProt P00807) (P00807 whole entry): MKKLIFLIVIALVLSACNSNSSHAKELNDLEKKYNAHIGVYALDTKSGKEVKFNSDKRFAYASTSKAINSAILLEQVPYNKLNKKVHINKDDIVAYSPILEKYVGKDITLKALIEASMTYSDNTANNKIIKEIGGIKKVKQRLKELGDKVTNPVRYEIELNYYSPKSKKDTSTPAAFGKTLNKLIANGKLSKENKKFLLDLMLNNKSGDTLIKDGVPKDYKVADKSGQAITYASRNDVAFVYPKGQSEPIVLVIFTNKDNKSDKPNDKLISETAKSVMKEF
Sequence of Beta-lactamase (Citrobacter freundii, UniProt P05193) (P05193 whole entry): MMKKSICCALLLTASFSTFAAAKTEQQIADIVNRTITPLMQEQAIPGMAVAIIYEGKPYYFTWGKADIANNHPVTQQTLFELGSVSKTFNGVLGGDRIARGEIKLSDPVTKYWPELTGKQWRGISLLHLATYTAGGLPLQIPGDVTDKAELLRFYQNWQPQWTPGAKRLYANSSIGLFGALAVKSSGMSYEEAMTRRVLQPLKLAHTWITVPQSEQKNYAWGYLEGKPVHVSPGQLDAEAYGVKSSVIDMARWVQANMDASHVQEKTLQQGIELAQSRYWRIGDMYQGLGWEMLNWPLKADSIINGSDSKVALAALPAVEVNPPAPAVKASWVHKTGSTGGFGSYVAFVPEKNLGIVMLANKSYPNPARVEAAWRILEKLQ
Sequence of Penicillin-binding protein 2b (Q9XDB3 whole entry, the tested form may be a part): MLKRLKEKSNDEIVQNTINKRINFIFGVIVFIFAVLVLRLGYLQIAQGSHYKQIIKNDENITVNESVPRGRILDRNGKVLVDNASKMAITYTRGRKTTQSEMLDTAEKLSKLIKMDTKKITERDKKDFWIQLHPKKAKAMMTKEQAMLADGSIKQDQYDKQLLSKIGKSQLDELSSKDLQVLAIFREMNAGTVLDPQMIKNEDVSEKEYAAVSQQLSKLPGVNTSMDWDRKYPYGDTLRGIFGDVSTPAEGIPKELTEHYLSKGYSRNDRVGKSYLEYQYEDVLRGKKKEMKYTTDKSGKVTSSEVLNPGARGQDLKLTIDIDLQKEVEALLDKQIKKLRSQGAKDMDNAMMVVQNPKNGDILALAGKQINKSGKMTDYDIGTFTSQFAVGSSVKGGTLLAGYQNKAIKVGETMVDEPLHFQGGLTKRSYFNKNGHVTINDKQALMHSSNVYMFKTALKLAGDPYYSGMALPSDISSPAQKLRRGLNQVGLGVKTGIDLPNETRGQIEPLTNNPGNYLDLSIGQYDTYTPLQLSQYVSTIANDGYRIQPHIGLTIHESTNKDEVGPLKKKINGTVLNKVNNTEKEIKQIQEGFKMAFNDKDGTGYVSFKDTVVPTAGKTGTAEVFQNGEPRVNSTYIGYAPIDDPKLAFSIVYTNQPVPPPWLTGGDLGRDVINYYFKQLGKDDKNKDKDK
Sequence of PBP3 from Escherichia coli (K-12) (P0AD68 whole entry, looked up): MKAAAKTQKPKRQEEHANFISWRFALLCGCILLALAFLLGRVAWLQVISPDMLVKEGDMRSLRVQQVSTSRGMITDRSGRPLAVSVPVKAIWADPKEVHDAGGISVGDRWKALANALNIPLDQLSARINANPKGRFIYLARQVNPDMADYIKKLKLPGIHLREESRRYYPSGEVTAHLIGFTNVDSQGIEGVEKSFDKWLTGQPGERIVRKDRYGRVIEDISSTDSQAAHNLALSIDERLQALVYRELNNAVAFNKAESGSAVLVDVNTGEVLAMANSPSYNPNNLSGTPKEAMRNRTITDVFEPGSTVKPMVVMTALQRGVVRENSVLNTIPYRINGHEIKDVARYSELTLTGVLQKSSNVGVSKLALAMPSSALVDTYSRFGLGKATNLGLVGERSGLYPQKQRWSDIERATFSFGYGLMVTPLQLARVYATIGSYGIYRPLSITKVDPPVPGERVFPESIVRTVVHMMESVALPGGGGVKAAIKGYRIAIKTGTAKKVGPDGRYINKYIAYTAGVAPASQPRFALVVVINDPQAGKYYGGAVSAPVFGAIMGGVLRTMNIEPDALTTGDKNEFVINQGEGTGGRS

One may read the IC50 as the concentration that gives 50% inhibition. The low end stands for greater potency in that assay, the high end for weaker potency in that assay. In the case of `C[C@]1(Cn2ccnn2)[C@H](C(=O)O)N2C(=O)C[C@H]2S1(=O)=O` [TAZOBACTAM], the Ks amounted to 110 µM with Citrobacter freundii [1], 5 µM in the data set with Escherichia coli [2], 325 µM in the data set with Escherichia coli [3] and 0.74 µM in the data set with Escherichia coli [4]. Also, the IC50 against Beta-lactamase L1 came out at 4000 µM.

What is called MIC is the lowest concentration that inhibits growth of the organism. Turning to `C[C@]1(C=CC#N)[C@H](C(=O)O)N2C(=O)C[C@H]2S1(=O)=O` [Ro-481220], the IC50 in the data set with Bacillus licheniformis was found to be 0.32 µM; against Beta-lactamase OXA-1, 0.1 µM; against Beta-lactamase pse-1 it was 0.09 µM; at Beta-lactamase TEM [5], 1.07 µM; on Beta-lactamase TEM [6] it was 0.98 µM; against Beta-lactamase SHV-1, 0.54 µM. Moreover, the concentration for half-maximal inhibition (IC50) on Beta-lactamase [7] was 0.32 µM; in data set [8] it was 200 µM; at Beta-lactamase [9] it was 0.86 µM; against Beta-lactamase [10], 1.97 µM; in data set [17] it was 170 µM; in data set [18], above 340 µM. Further, the IC50 against Beta-lactamase L1 was determined as 24 µM; on Beta-lactamase [20], 0.25 µM. The MIC in the data set on Citrobacter freundii [11] came to 1 µg/mL; with Enterobacter cloacae [14], 1 µg/mL; in the data set with Pseudomonas aeruginosa [19], 4 µg/mL. For the same molecule, the Ks in the data set on Citrobacter freundii [12] came to 125 µM; in the data set on Escherichia coli [13] it was 2.3 µM; with Escherichia coli [15], 377 µM; in the data set on Escherichia coli [16], 0.56 µM.

As to `C[C@]1(/C=C/C[n+]2ccccc2)[C@H](C(=O)O)N2C(=O)C[C@H]2S1(=O)=O`, the IC50 against Beta-lactamase [21] was 330 µM; on Beta-lactamase [22] it was 1.8 µM; at Beta-lactamase [23], 75 µM; against Beta-lactamase [24] it was 16 µM; in data set [25] it was 15 µM; in [26], above 10000 µM. Moreover, the IC50 in data set [27] stood at 297 µM; in [28], 15 µM; in [29] it was 3.6 µM; in [30], 0.14 µM. Besides, the MIC in the data set with Enterobacter cloacae [14] was 8 µg/mL; in the data set with Pseudomonas aeruginosa [19], above 16 µg/mL; in data set [31], 0.25 µg/mL; in data set [32], 0.5 µg/mL.

As for `CC(=O)/C=C\[C@@]1(C)[C@H](C(=O)O)N2C(=O)C[C@H]2S1(=O)=O`, the half-inhibitory concentration (IC50) stood at 3.9 µM in the data set with Bacillus licheniformis, 0.42 µM in [33] and 10 µM in data set [36]. The MIC in the data set with Citrobacter freundii [11] is 1 µg/mL; with Enterobacter cloacae [14] it was 2 µg/mL; with Pseudomonas aeruginosa [19], 32 µg/mL; in data set [34] it was 0.25 µg/mL; in data set [35], 2 µg/mL.

For `C[C@]1(/C=C/COC(N)=O)[C@H](C(=O)O)N2C(=O)C[C@H]2S1(=O)=O`, the IC50 worked out at 6.5 µM in the data set with Bacillus licheniformis, 0.76 µM in data set [33] and 9.1 µM in data set [36]. Further, the MIC with Citrobacter freundii [37] was found to be 4 µg/mL; in the data set with Enterobacter cloacae [38], 8 µg/mL; in the data set on Pseudomonas aeruginosa [39], 8 µg/mL; in data set [40], 1 µg/mL; in [41] it was 4 µg/mL.
